Assay results taken from ChEMBL document CHEMBL5338802, “To Fold or Not to Fold: Diastereomeric Optimization of an α-Helical Antimicrobial Peptide” (J Med Chem, 2023).
In brackets after ≈: the same amount, converted by molar mass. Non-standard residues stand in square brackets, D forms with d. Residues, ends and D or L forms follow the SMILES beside them.

Experiments:
Pseudomonas aeruginosa = experiment: Antimicrobial activity against Pseudomonas aeruginosa PAO1 assessed as microbial growth inhibition incubated for 16 to 20 hrs by broth microdilution method; format: functional; settings: time 16-20 hrs
Outline: (§1)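 Broth microdilution in MH broth, pH 7.4. An overnight LB colony culture (37 °C, 180 rpm) was diluted to OD600 0.022, giving about 5 × 10^5 CFU per well. MTT was then added, and MIC was read by eye as the lowest concentration without visible growth. Two independent duplicates were run.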

Klebsiella pneumoniae = experiment: Antimicrobial activity against Klebsiella pneumoniae NCTC418 assessed as microbial growth inhibition incubated for 16 to 20 hrs by broth microdilution method; format: functional; settings: time 16-20 hrs
Outline: (§2)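 Broth microdilution in Mueller–Hinton broth pH 7.4. Overnight LB colony culture diluted to OD600 0.022; roughly 5 × 10^5 CFU final inoculum. Static incubation at 37 °C for 16–20 h, then MTT added at room temperature. MIC is the lowest concentration with no visible growth, read by eye. Two independent duplicates.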

Staphylococcus aureus = experiment: Antimicrobial activity against methicillin-resistant Staphylococcus aureus COL assessed as microbial growth inhibition incubated for 16 to 20 hrs by MTT assay; format: functional; settings: time 16-20 hrs; outline: as §2
Erythrocyte = experiment: Hemolytic activity in human RBC incubated for 4 hrs by visual analysis; format: toxicity, cell-based
Burkholderia cenocepacia = experiment: Antimicrobial activity against multidrug-resistant Burkholderia cenocepacia assessed as microbial growth inhibition incubated for 16 to 20 hrs by broth microdilution method; format: functional; settings: time 16-20 hrs
Outline: as §2, with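 “7.4. Peptides serially diluted 1/2 from 2 mg/mL water stocks over 0.5–64 μg/mL.” for “7.4.”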

Acinetobacter baumannii = experiment: Antimicrobial growth against Acinetobacter baumannii ATCC 19606 assessed as microbial growth inhibition incubated for 16 to 20 hrs by broth microdilution method; format: functional; settings: time 16-20 hrs; outline: as §1

Row | Compound | MIC (Pseudomonas aeruginosa) [µg/mL] | MIC (Klebsiella pneumoniae) [µg/mL] | MIC (Staphylococcus aureus) [µg/mL] | MHC (Erythrocyte) [µg/mL] | MIC (Burkholderia cenocepacia) [µg/mL] | MIC (Acinetobacter baumannii) [µg/mL]
1 | H-KKIIKIIKIII-NH2 | > 64 | > 64 | > 64 | 62.5 | – | –
2 | CC[C@H](C)[C@H](NC(=O)[C@@H](NC(=O)[C@@H](NC(=O)[C@@H](CCCCN)NC(=O)[C@@H](NC(=O)[C@@H](NC(=O)[C@@H](CCCCN)NC(=O)[C@@H](NC(=O)[C@@H](NC(=O)[C@@H](CCCCN)NC(=O)[C@H](N)CCCCN)[C@@H](C)CC)[C@@H](C)CC)[C@@H](C)CC)[C@@H](C)CC)[C@@H](C)CC)[C@@H](C)CC)C(N)=O (H-[dK][dK]II[dK]II[dK]III-NH2) | – | > 64 | > 64 | 125 | – | –
3 | CC(C)C[C@H](NC(=O)[C@H](CC(C)C)NC(=O)[C@H](CC(C)C)NC(=O)[C@H](CCCCN)NC(=O)[C@H](CC(C)C)NC(=O)[C@H](CC(C)C)NC(=O)[C@H](CCCCN)NC(=O)[C@@H](CC(C)C)NC(=O)[C@@H](CC(C)C)NC(=O)[C@@H](CCCCN)NC(=O)[C@@H](N)CCCCN)C(N)=O | – | – | – | < 15.6 | > 64 | –
4 | CC(C)C[C@H](NC(=O)[C@H](CC(C)C)NC(=O)[C@H](CC(C)C)NC(=O)[C@H](CCCCN)NC(=O)[C@H](CC(C)C)NC(=O)[C@H](CC(C)C)NC(=O)[C@H](CCCCN)NC(=O)[C@H](CC(C)C)NC(=O)[C@H](CC(C)C)NC(=O)[C@@H](CCCCN)NC(=O)[C@@H](N)CCCCN)C(N)=O | – | – | – | < 15.6 | > 64 | –
5 | CC(C)C[C@H](NC(=O)[C@H](CC(C)C)NC(=O)[C@H](CC(C)C)NC(=O)[C@H](CCCCN)NC(=O)[C@H](CC(C)C)NC(=O)[C@H](CC(C)C)NC(=O)[C@H](CCCCN)NC(=O)[C@@H](CC(C)C)NC(=O)[C@H](CC(C)C)NC(=O)[C@@H](CCCCN)NC(=O)[C@@H](N)CCCCN)C(N)=O | – | – | – | < 15.6 | > 64 | –
6 | CC(C)C[C@H](NC(=O)[C@H](CC(C)C)NC(=O)[C@H](CC(C)C)NC(=O)[C@H](CCCCN)NC(=O)[C@@H](CC(C)C)NC(=O)[C@H](CC(C)C)NC(=O)[C@H](CCCCN)NC(=O)[C@@H](CC(C)C)NC(=O)[C@@H](CC(C)C)NC(=O)[C@@H](CCCCN)NC(=O)[C@@H](N)CCCCN)C(N)=O | – | – | – | 62.5 | > 64 | –
7 | CC(C)C[C@H](NC(=O)[C@H](CC(C)C)NC(=O)[C@H](CC(C)C)NC(=O)[C@@H](CCCCN)NC(=O)[C@H](CC(C)C)NC(=O)[C@H](CC(C)C)NC(=O)[C@@H](CCCCN)NC(=O)[C@H](CC(C)C)NC(=O)[C@H](CC(C)C)NC(=O)[C@@H](CCCCN)NC(=O)[C@@H](CCCCN)NC(=O)[C@H](CC(C)C)NC(=O)[C@H](CC(C)C)NC(=O)[C@H](CC(C)C)NC(=O)[C@@H](CCCCN)NC(=O)[C@H](CC(C)C)NC(=O)[C@H](CC(C)C)NC(=O)[C@@H](CCCCN)NC(=O)[C@H](CC(C)C)NC(=O)[C@H](CC(C)C)NC(=O)[C@@H](CCCCN)NC(=O)[C@H](N)CCCCN)C(N)=O (H-[dK][dK]LL[dK]LL[dK]LLL[dK][dK]LL[dK]LL[dK]LLL-NH2) | > 64 | > 64 | > 64 | < 15.6 | – | > 64
8 | CC(C)C[C@H](NC(=O)[C@H](CC(C)C)NC(=O)[C@H](CC(C)C)NC(=O)[C@H](CCCCN)NC(=O)[C@H](CC(C)C)NC(=O)[C@H](CC(C)C)NC(=O)[C@H](CCCCN)NC(=O)[C@H](CC(C)C)NC(=O)[C@H](CC(C)C)NC(=O)[C@@H](CCCCN)NC(=O)[C@H](N)CCCCN)C(N)=O | – | – | – | < 15.6 | > 64 | –
9 | CC(C)C[C@H](NC(=O)[C@H](CC(C)C)NC(=O)[C@H](CC(C)C)NC(=O)[C@@H](CCCNC(=N)N)NC(=O)[C@H](CC(C)C)NC(=O)[C@H](CC(C)C)NC(=O)[C@@H](CCCNC(=N)N)NC(=O)[C@H](CC(C)C)NC(=O)[C@H](CC(C)C)NC(=O)[C@@H](CCCNC(=N)N)NC(=O)[C@H](N)CCCNC(=N)N)C(N)=O (H-[dR][dR]LL[dR]LL[dR]LLL-NH2) | – | – | 2 (≈ 1.39 µM) | 125 | – | –
